The values below come from ChEMBL document CHEMBL3124893 (J Med Chem, 2014).

Assay [1] has as its target T1, Adenosine receptor A2a (Homo sapiens, UniProt P29274). In words: Displacement of [3H]-CGS21680 from human adenosine A2A receptor expressed in HEK293 cells after 60 mins by scintillation counting analysis. The assay is classed as cell-based. The method in brief: (§1)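 HEK-293 hA2AAR membranes (20 μg) incubated 60 min at 25 °C with 15 nM [3H]CGS21680 and increasing ligand concentrations in 50 mM Tris·HCl pH 7.4, 10 mM MgCl2. Nonspecific binding defined with 10 μM NECA. GF/B filtration, scintillation counting. Ki by Cheng–Prusoff. For weak binders, percent inhibition measured at 10 μM, 3–5 duplicate determinations.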

Assay [2] concerns the target T2, Adenosine receptor A3 (Rattus norvegicus, UniProt P28647).
T2 sequence (P28647 whole entry): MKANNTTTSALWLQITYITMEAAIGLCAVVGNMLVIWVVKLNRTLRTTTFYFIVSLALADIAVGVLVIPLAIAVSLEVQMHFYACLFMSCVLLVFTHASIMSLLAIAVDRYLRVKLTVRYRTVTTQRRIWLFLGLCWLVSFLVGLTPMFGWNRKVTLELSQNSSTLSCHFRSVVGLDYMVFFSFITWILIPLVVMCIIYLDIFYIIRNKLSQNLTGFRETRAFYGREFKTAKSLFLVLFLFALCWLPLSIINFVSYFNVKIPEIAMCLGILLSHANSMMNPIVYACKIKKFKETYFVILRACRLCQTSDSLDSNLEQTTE
In words: Displacement of [125I]-I-AB-MECA from rat adenosine A3 receptor expressed in RBL-2H3 cells after 60 mins by gamma counting analysis. The assay is classed as cell-based.

The target in assay [3] is T3, Adenosine receptor A3 (Homo sapiens, UniProt P0DMS8).
T3 sequence (P0DMS8 whole entry): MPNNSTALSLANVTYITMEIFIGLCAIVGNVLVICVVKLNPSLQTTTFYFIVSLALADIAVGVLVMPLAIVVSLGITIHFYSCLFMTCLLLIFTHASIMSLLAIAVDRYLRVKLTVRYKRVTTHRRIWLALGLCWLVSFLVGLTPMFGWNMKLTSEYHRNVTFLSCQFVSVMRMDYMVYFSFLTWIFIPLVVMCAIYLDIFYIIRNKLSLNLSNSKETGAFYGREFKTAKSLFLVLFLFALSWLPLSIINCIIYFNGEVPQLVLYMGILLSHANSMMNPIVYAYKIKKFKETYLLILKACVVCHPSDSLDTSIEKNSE
In words: Displacement of [125I]-I-AB-MECA from recombinant human adenosine A3 receptor expressed in CHO cells after 60 mins by gamma counting analysis. It counts as cell-based. In general terms: Loss of bound radioactivity is the signal in a displacement assay; it reports binding, not function.

Assay [4] deals with T4, Adenosine receptor A1 (Homo sapiens) (UniProt P30542).
T4 sequence (whole entry): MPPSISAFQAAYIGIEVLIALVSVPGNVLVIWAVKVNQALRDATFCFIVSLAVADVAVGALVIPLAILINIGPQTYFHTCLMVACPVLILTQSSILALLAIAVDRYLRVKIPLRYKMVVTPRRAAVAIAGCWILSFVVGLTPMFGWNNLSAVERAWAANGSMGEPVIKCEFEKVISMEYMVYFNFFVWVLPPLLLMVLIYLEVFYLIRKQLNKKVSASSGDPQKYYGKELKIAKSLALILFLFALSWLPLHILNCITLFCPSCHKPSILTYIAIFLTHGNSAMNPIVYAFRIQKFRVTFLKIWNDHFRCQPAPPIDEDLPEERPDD
In words: Displacement of [3H]-R-PIA from recombinant human adenosine A1 receptor expressed in CHO cells at 10 uM after 60 mins by scintillation counting analysis relative to control. The assay is classed as cell-based.

The nature of assay [5]: Antifibrotic activity in C57BL6/J mouse Prox24 cells assessed as inhibition of TGF-beta1-induced COL1A1 mRNA expression incubated for 1 hr followed by TGF-beta1 challenge measured after 6 hrs by real-time PCR analysis. It counts as functional. The method in brief: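 mProx24 immortalized proximal tubular cells from C57BL6/J mouse kidneys in DMEM, 10% FCS, 37 °C, 5% CO2. Growth-arrested 24 h in 0.15% FCS. Pretreated 1 h with compound in DMEM/0.15% FCS (DMSO stocks 50, 20, 10, 1 mM), then human TGF-β1 5 ng/mL for 6 h. COL1A1 mRNA expressed relative to TGF-β1 alone (1.0). Mean ± SE of three experiments.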
For orientation: In qPCR the cycle at which signal appears reflects the starting amount.

Assay [6] addresses T5, Adenosine receptor A3 (Homo sapiens) (UniProt P0DMS8).
T5 sequence (whole entry): T3 sequence (P0DMS8 whole entry)
Description: Partial agonist activity at recombinant human adenosine A3 receptor expressed in CHO cells assessed as stimulation of forskolin-induced intracellular cAMP production at 10 uM preincubated for 45 mins followed by forskolin challenge measured after 15 mins by liquid scintillation counting analysis in presence of rolipram and adenosine deaminase relative to NECA. It counts as functional, cell-based. The method in brief:
(§2)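 CHO cells stably expressing hA3AR, plated 24 h, washed in DMEM/50 mM HEPES pH 7.4, treated with agonists and/or test compounds plus rolipram 10 μM and adenosine deaminase 3 U/mL. Forskolin 10 μM added after 45 min, incubation continued 15 min. Lysed in 0.1 M HCl. cAMP quantified by [3H]cAMP (2 nM)–PKA competitive binding, GF/C filtration, scintillation counting. Expressed relative to NECA full agonist (100%). Curves from three determinations.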
(In general: Changes in cAMP serve as a functional read-out for many G protein-coupled receptors.)

Assay [7] deals with T3, Adenosine receptor A3. In words: Partial agonist activity at recombinant human adenosine A3 receptor expressed in CHO cells assessed as […] of forskolin-induced intracellular cAMP production preincubated for 45 mins followed by forskolin challenge measured after 15 mins by liquid scintillation counting analysis in presence of rolipram and adenosine deaminase. The assay is classed as functional, cell-based. The method in brief: as §2

Assay [8] addresses T6, Adenosine receptor A2b (Homo sapiens) (UniProt P29275).
T6 sequence (whole entry): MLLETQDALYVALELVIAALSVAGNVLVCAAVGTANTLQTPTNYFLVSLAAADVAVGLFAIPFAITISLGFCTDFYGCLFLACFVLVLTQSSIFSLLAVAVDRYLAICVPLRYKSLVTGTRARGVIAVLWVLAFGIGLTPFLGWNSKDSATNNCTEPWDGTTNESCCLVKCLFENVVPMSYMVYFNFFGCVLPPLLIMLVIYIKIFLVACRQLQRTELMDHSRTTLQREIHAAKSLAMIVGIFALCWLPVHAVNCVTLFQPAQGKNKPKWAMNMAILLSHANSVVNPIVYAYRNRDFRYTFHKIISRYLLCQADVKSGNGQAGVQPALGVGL
In words: Agonist activity at recombinant human adenosine A2B receptor expressed in CHO cells assessed as activation of intracellular cAMP production at 10 uM in presence of rolipram and adenosine deaminase relative to NECA. It counts as functional, cell-based. The method in brief:
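CHO cells stably expressing hA2BAR, plated 24 h, washed in DMEM with 50 mM HEPES pH 7.4, then exposed to compounds with rolipram 10 μM and adenosine deaminase 3 U/mL (no forskolin). Lysed in 0.1 M ice-cold HCl. cAMP measured by competitive binding of [3H]cAMP (2 nM) to protein kinase A against a 0–16 pmol standard curve, filtration, scintillation counting.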

The target in another assay is T7, Adenosine receptor A1 (Homo sapiens, UniProt P30542).
T7 sequence (P30542 whole entry): T4 sequence (whole entry)
Description: Displacement of [3H]-R-PIA from recombinant human adenosine A1 receptor expressed in CHO cells after 60 mins by scintillation counting analysis. It counts as cell-based.

For assay [9], the target named is T1, Adenosine receptor A2a. Description: Displacement of [3H]-CGS21680 from human adenosine A2A receptor expressed in HEK293 cells at 10 uM after 60 mins by scintillation counting analysis relative to control. It counts as cell-based. Summed up:
as §1

In assay [10] the target is T5, Adenosine receptor A3 (Homo sapiens). Description: Antagonist activity at recombinant human adenosine A3 receptor expressed in CHO cells assessed as forskolin-induced intracellular cAMP production preincubated for 45 mins followed by forskolin challenge measured after 15 mins by liquid scintillation counting analysis in presence of rolipram and adenosine deaminase relative to NECA. The assay is classed as functional, cell-based. Also noted: scale not given: the % may be the effect or the level left. The method in brief:
as §2

Where only a bound is given, the exact number is not on record here.

T1 sequence (P29274 whole entry): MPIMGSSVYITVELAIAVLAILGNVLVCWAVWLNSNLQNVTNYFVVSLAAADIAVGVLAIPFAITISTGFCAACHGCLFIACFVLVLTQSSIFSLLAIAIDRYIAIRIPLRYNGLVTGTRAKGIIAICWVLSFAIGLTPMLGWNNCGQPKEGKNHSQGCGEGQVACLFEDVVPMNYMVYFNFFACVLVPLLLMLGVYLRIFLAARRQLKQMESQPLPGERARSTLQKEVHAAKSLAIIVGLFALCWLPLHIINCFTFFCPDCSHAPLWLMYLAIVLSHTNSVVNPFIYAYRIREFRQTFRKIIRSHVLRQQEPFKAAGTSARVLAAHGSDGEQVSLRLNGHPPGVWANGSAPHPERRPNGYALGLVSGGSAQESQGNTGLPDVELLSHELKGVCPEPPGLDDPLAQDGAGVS

`CCCCC#Cc1nc(N)c2ncn([C@H]3[C@H](O)[C@H](O)[C@@H]4C[C@@H]43)c2n1`: the Ki on Adenosine receptor A2a [1] came to 100 nM; on Adenosine receptor A3 [2], 65 nM; at Adenosine receptor A3 [3], 16.2 nM. Besides, the inhibition in assay [4] was determined as 29%. In addition, the 50% inhibitory concentration (IC50) in assay [5] is 6120 nM.
Turning to `CCCCC#Cc1nc(NC)c2ncn([C@H]3[C@H](O)[C@H](O)[C@@H]4C[C@@H]43)c2n1`, in [6], the max activation amounted to 29.1%. Moreover, the Ki at Adenosine receptor A2a [1] amounted to 7490 nM; on Adenosine receptor A3 [2], 231 nM; at Adenosine receptor A3 [3] it was 4.9 nM. Also, the EC50 on Adenosine receptor A3 [7] amounted to 45.8 nM. The inhibition in assay [4] amounted to 14%. For the same molecule, the IC50 in [5] worked out at 830 nM. For the same molecule, the Activity in assay [8] was 15.7%.
As for `CCCCC#Cc1nc(NCC)c2ncn([C@H]3[C@H](O)[C@H](O)[C@@H]4C[C@@H]43)c2n1`, the Ki turned out to be 2860 nM at Adenosine receptor A2a [1], 176 nM at Adenosine receptor A3 [2] and 6.7 nM on Adenosine receptor A3 [3]. Further, the inhibition in assay [4] worked out at 31%. In addition, the IC50 in [5] was determined as 840 nM.
With `CCCCC#Cc1nc(NC2CC2)c2ncn([C@H]3[C@H](O)[C@H](O)[C@@H]4C[C@@H]43)c2n1`, the Ki on Adenosine receptor A1 turned out to be 2170 nM; on Adenosine receptor A2a [1], 2200 nM; on Adenosine receptor A3 [2], 39 nM; on Adenosine receptor A3 [3] it was 9.2 nM. Also, the IC50 in [5] is 11800 nM.
For `CCCCC#Cc1nc(NCc2cccc(F)c2)c2ncn([C@H]3[C@H](O)[C@H](O)[C@@H]4C[C@@H]43)c2n1`, the Ki at Adenosine receptor A3 [2] stood at 43 nM; on Adenosine receptor A3 [3], 16 nM. Also, the values for the inhibition (in assay [4]; on Adenosine receptor A2a [9]) were 21% and 27%, respectively. Also, the concentration for half-maximal inhibition (IC50) in assay [5] turned out to be 3170 nM.
As to `CCCCC#Cc1nc(NCc2cccc(I)c2)c2ncn([C@H]3[C@H](O)[C@H](O)[C@@H]4C[C@@H]43)c2n1`, the Ki at Adenosine receptor A2a [1] stood at 2530 nM; on Adenosine receptor A3 [2], 26 nM; at Adenosine receptor A3 [3], 12 nM. For the same molecule, the Activity in [10] is < 5%. Further, the inhibition in assay [4] was determined as 48%. In [5], the IC50 stood at 7880 nM.
For the molecule `CCCCC#Cc1nc(NCc2cccc(Br)c2)c2ncn([C@H]3[C@H](O)[C@H](O)[C@@H]4C[C@@H]43)c2n1`, the inhibition constant (Ki) at Adenosine receptor A2a [1] worked out at 3150 nM; at Adenosine receptor A3 [2] it was 59 nM; on Adenosine receptor A3 [3], 8.6 nM. Besides, the Activity in assay [10] was < 5%. For the same molecule, the inhibition in assay [4] came out at 38%. Further, the IC50 in [5] came to 10400 nM.
For the molecule `CCCCC#Cc1nc(NC2CCCC2)c2ncn([C@H]3[C@H](O)[C@H](O)[C@@H]4C[C@@H]43)c2n1`, the Ki was 1580 nM at Adenosine receptor A1, 1760 nM on Adenosine receptor A2a [1], 58 nM at Adenosine receptor A3 [2] and 160 nM at Adenosine receptor A3 [3]. In addition, the IC50 in assay [5] was > 50000 nM.
`CCCCC#Cc1nc(NCc2cccc(Cl)c2)c2ncn([C@H]3[C@H](O)[C@H](O)[C@@H]4C[C@@H]43)c2n1`: the Ki came to 3310 nM on Adenosine receptor A2a [1], 10.7 nM on Adenosine receptor A3 [2] and 7.8 nM at Adenosine receptor A3 [3]. Moreover, the Activity in assay [10] is < 5%. The inhibition in assay [4] is 19%. Moreover, the IC50 in assay [5] was determined as 2870 nM.

Broadly, the Ki is a measure of affinity in units of concentration, obtained from inhibition or displacement. The term inhibition denotes how much of the control response was suppressed. As a reminder, the IC50 is the concentration needed to halve the response being measured. What is called EC50 is the midpoint of the concentration-response curve.
